This is one part of a sample in which hits are shown more often than they occur.
ABCB6 inh 2: ABCB6 transporter inhibitors, primary screen, K562-ABCB6 cells, flow cytometry, MLPCN library. K562-ABCB6 porphyrin accumulation, 1 h; active compounds read low. fluorescence ratio to DMSO, % at 10 µM. actives 0.19% (n = 360,000). AID 602162, 2011;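 active means fluorescence ratio to DMSO below 75%, the collection mean minus 3 SD; inconclusive means too few cells collected in the well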;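 further: signal is porphyrin accumulated inside mitochondria; lower ratio means ABCB6 inhibition with less porphyrin fluorescence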
pCIP destab: p/CIP-EGFP fusion destabilizers, primary screen, fluorescence, F442A cells. 16 h. decrease of EGFP signal, % at 10 µM. actives 0.01% (n = 290,000). AID 1984, 2009;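 active means EGFP signal decrease of at least 30% at 10 µM or well 3 SD below plate mean, unless failing retest; inactive means the rest, including hits failing retest or dose response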
Target sequence (Q05BA5 1-1403): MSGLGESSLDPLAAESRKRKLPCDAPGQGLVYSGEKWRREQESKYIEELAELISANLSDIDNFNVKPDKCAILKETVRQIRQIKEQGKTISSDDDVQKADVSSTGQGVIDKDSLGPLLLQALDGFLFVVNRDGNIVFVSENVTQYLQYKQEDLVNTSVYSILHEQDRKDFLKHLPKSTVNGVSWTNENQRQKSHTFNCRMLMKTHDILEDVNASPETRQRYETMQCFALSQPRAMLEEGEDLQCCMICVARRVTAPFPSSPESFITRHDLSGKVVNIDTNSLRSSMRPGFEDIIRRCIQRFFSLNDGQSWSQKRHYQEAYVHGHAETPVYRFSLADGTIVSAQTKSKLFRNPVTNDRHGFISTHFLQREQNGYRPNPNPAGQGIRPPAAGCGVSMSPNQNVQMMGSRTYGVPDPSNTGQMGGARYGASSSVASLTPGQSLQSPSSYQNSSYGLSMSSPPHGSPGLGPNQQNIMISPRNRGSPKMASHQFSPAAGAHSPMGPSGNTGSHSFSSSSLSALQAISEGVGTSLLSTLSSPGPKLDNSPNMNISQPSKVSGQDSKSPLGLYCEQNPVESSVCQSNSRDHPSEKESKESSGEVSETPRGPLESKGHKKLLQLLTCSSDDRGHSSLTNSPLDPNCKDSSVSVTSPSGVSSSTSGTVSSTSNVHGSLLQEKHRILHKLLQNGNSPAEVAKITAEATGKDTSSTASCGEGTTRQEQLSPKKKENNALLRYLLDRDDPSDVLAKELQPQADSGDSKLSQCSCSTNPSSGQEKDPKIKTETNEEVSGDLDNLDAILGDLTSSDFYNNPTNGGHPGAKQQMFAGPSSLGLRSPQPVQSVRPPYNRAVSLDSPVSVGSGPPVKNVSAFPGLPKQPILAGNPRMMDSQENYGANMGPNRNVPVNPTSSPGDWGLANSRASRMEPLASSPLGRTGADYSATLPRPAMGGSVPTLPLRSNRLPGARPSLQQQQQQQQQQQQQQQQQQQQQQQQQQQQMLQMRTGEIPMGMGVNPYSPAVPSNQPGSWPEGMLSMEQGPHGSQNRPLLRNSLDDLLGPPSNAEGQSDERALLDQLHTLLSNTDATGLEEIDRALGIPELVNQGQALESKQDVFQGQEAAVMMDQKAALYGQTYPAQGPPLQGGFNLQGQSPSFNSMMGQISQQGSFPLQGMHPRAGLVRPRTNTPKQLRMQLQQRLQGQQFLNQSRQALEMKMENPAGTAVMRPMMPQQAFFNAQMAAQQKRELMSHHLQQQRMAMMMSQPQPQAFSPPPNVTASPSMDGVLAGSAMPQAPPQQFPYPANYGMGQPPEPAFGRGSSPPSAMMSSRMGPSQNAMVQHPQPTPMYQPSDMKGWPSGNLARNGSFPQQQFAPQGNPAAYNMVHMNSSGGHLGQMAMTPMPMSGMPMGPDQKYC
V-ATPase pHluor: regulators of yeast V-ATPase proton pumping, primary screen, pHLuorin cytosolic pH fluorescence | S. cerevisiae | response, % at 10 µM | actives 0.37% (n = 350,000); in the data active means response mostly above about 7.3%, no sharp cut-off; inactive means mostly below about 5.4%; further: actives read high
Cl transport mod: KCC2 cotransporter modulators, thallium flux, primary screen, cell-based, HEK293 KCC2, FluoZin-2 fluorescence, MLSMR; Solute carrier family 12 member 5 (Homo sapiens), Q9H2X9; KCC2 cells, thallium flux FluoZin-2 fluorescence; B-score of Tl+ flux slope (higher = more flux/activation; lower = inhibition) at 10 µM; actives 2.2% (n = 190,000); AID 1456, 2008;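 active means thallium flux slope and its plate-corrected score both differing from the plate sample mean at a set confidence after two filtering rounds, in either direction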;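 further: slope of fluorescence scaled to starting intensity during 10 to 20 s after thallium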
Dynein transport: inhibitors of GR-EGFP nuclear translocation, primary screen, dynein cargo transport inhibitor project, imaging, high-content, 3617.4 mouse cells; test concentration mostly 20 µM; stimulated with dexamethasone, 1 µM; active compounds read low; z-score, hits read low; actives 0.47% (n = 220,000); AID 1381, 2008;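 active means plate z-score of nuclear minus cytoplasmic receptor signal below a set negative limit, without overly bright fluorescence or cell loss, cut at about -3.5 in these data, passing the limit was not always enough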;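 further: z-score of nuclear minus cytoplasmic ring GR-EGFP intensity difference per well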
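Medium: Induction medium lacking tetracycline, stripped serum | Probe or stimulus: 1.0 µM final dexamethasone stimulus | Schedule: 48 h induction, then 1 h compound, then 30 min agonist, 37 °C | Signal: Automated 10x imaging of fixed Hoechst-stained cells | Evaluation: Per-cell GR-EGFP intensity, nucleus versus surrounding cytoplasmic ring, well-averaged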
KCC2 secondary: KCC2 modulators in sodium-free buffer, confirmation, cell-based, HEK293 KCC2, thallium flux, secondary assay; actives 15% (n = 3,700); FluoZin2 fluorescence; active compounds read high; shares compounds with Cl transport mod; normalised thallium flux (F/F0 slope) at 10 µM;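 active means thallium flux slope above the same plate's solvent-only control mean plus 3 SD; inconclusive means the two replicate wells disagree; inactive means no significant difference from solvent-only control wells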
KCC2 bumet counter: thallium flux persisting under bumetanide in KCC2 cells, confirmation, counter-screen for KCC2 modulator project, cell-based, HEK293 KCC2, FluoZin2, secondary assay 3. shares compounds with Cl transport mod. HEK293-KCC2 + bumetanide/ouabain; active compounds read high. normalized thallium flux at 10 µM. actives 49% (n = 3,700). AID 1714, 2009;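 active means thallium entry rate above the same plate's blocked-transporter control wells by more than 3 SD; inconclusive means the two repeat wells disagree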;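 further: raw slope of fluorescence over initial fluorescence between 10 and 20 s after thallium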
KCC2 secondary2: KCC2 modulators without ouabain present, confirmation, cell-based, HEK293 KCC2, thallium flux, FluoZin2, secondary assay 2; actives 23% (n = 3,700); thallium flux FluoZin2 fluorescence; actives lie on both sides; F/F0 rise rate, 10–20 s post-thallium; AID 1715, 2009; normalized thallium flux at 10 µM; shares compounds with Cl transport mod;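 active means thallium flux slope more than 3 SD above or below the plate's solvent-only control mean, mostly below; inconclusive means the two repeat wells disagreed; inactive means no significant shift from solvent-only controls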
HEK293 Tl flux: thallium flux modulation in parental HEK cells, confirmation, counter-screen for KCC2 modulator project, cell-based, counterscreen 1. thallium flux rate (normalised fluorescence) at 10 µM. actives 46% (n = 3,700). AID 1716, 2009. HEK293 parental cells, thallium flux FluoZin2, ouabain; baseline-ratio fluorescence slope, 10–20 s after thallium. shares compounds with Cl transport mod;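 active means thallium flux rate significantly above the same plate's solvent-only control wells, beyond their mean plus 3 SD; inconclusive means the two replicate wells gave conflicting results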
KCC2 ouabain: KCC2 inhibitors and activators, ouabain retest, confirmation, HEK-KCC2 cells; shares compounds with Cl transport mod; HEK293-KCC2, thallium flux FluoZin2 fluorescence; bidirectional: low = inhibitor, high = activator; raw Tl+ flux slope (below DMSO = inhibition, above = activation) at 10 µM; actives 48% (n = 3,700);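 active means thallium flux slope beyond 3 SD from same-plate DMSO control mean in most replicates, usually higher, sometimes lower; inconclusive means repeat tests gave conflicting results; inactive means no significant difference from controls in most replicates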;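 further: slope of initial-normalized fluorescence between seconds 10 and 20 after thallium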
HEK counter2: native HEK Tl+ uptake effects, second counter-screen – HEK cells, counterscreen 2, counter-screen for KCC2 modulator project, confirmation. shares compounds with Cl transport mod. HEK293 parental, thallium flux FluoZin-2 fluorescence slope. thallium flux slope at 10 µM. actives 33% (n = 3,700). AID 1718, 2009;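 active means thallium flux slope above the same plate's solvent-control mean plus 3 SD in both duplicate wells; inconclusive means duplicate wells that disagreed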;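 further: run without ouabain in cells lacking the KCC2 cotransporter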
Large screens that a line does not name were inactive (follow-up assays come after a bar, where shown).

CC(=O)Nc1cccc(Oc2nc(NC(C)C)nc3cc(-c4ccccc4)sc23)c1	none (no result: pCIP destab, V-ATPase pHluor, Cl transport mod, Dynein transport)
CCc1nnc(NC(=O)c2ccc3ccccc3n2)s1	Cl transport mod 6.4 | KCC2 secondary inconclusive | KCC2 bumet counter 0.027 | KCC2 secondary2 inactive | HEK293 Tl flux 0.013 | KCC2 ouabain inconclusive | HEK counter2 0.011
FC(F)(F)c1ccc(Cl)c(NC(=S)NC2CC2)c1	Cl transport mod 4.2 | KCC2 secondary inactive | KCC2 bumet counter inactive | KCC2 secondary2 inactive | HEK293 Tl flux inactive | KCC2 ouabain inactive | HEK counter2 inactive
Cc1csc(NC(=O)CSc2nnc(-c3cccs3)n2C)n1	Cl transport mod -3 | KCC2 secondary inactive | KCC2 bumet counter inactive | KCC2 secondary2 inactive | HEK293 Tl flux inactive | KCC2 ouabain inactive | HEK counter2 inactive
CCOC(=O)N1CCN(C(=O)c2ccc(C#CC3(O)CCCCC3)cc2)CC1	none
CC1Cc2ccccc2N1C(=S)NC(=O)c1ccco1 (stereo not given)	Cl transport mod 26 | KCC2 secondary 0.012 | KCC2 bumet counter 0.056 | KCC2 secondary2 0.042 | HEK293 Tl flux 0.039 | KCC2 ouabain 0.049 | HEK counter2 0.029
CC1=C(C)CC(C(=O)NCc2c(F)cccc2Cl)C(C(=O)O)C1 (stereo not given)	none (no result: Cl transport mod, Dynein transport)
Cc1cccc(N=Nc2ccc(O)c3ncccc23)c1	Cl transport mod 15.1 | KCC2 secondary inactive | KCC2 bumet counter 0.0341 | KCC2 secondary2 inactive | HEK293 Tl flux 0.033 | KCC2 ouabain 0.049 | HEK counter2 0.0122
COc1cc(-c2nc(CN3CCN(c4ncccn4)CC3)c(C)o2)ccc1F	Cl transport mod -3 | KCC2 secondary inactive | KCC2 bumet counter inactive | KCC2 secondary2 inactive | HEK293 Tl flux inconclusive | KCC2 ouabain inactive | HEK counter2 inconclusive
Fc1ccc(Nc2nc(Oc3ccccc3F)nc(N3CCCC3)n2)cc1	none (no result: Cl transport mod) | KCC2 secondary inactive | KCC2 bumet counter inactive | KCC2 secondary2 inactive | HEK293 Tl flux inactive | KCC2 ouabain inactive | HEK counter2 inactive
CCCCc1n[nH]c(=S)n1Cc1ccc(Cl)cc1	Cl transport mod 4.2 | KCC2 secondary inactive | KCC2 bumet counter 0.017 | KCC2 secondary2 inactive | HEK293 Tl flux 0.0094 | KCC2 ouabain inactive | HEK counter2 inactive
COc1ccc(S(=O)(=O)N2CCC(C(=O)N[C@@H](C)C(=O)NCc3ccccn3)CC2)cc1	none (no result: pCIP destab, Cl transport mod, Dynein transport)
COC(=O)c1ccc(C(=O)NC2CCCc3c2cnn3-c2cc(F)cc(F)c2)nc1 (stereo not given)	none (no result: Cl transport mod, Dynein transport)
CC(C)(NC(=O)c1cc(Cl)c2ccccc2c1O)C(=O)O	none
CC(=O)OCCNc1cc(SC(C)C)c2nonc2c1[N+](=O)[O-]	none
O=C(O)c1cc(-c2ccc(/C=N/N3C(=O)C4C5C=CC(C6CC56)C4C3=O)o2)ccc1Cl (stereo not given)	none
Cn1c(Sc2ccc(C(F)(F)F)cc2[N+](=O)[O-])nnc1-c1ccccc1	Cl transport mod -5.35 | KCC2 secondary inactive | KCC2 bumet counter inactive | KCC2 secondary2 inactive | HEK293 Tl flux inactive | KCC2 ouabain inactive | HEK counter2 inactive
COC(=O)c1ccc(NS(=O)(=O)NC(=O)c2cn(C)c3ccccc23)cc1	none (no result: Cl transport mod, Dynein transport)
CCOC(=O)c1sc(N2N=C(C)C(N=Nc3cccc(C)c3)C2=O)nc1C (stereo not given)	Cl transport mod 22 | KCC2 secondary inactive | KCC2 bumet counter 0.026 | KCC2 secondary2 0.038 | HEK293 Tl flux 0.016 | KCC2 ouabain 0.035 | HEK counter2 0.019
CN(C)S(=O)(=O)c1ccc(C(=O)Nc2ccc(Cl)cc2)cc1	none (no result: Cl transport mod)
O=C(CCC(=O)N1CCN(c2ccccc2F)CC1)c1ccc(F)cc1	none
CN(C(=O)CSc1ncnc2scc(-c3ccccc3)c12)C1CCS(=O)(=O)C1 (stereo not given)	none
Oc1c(C(c2ccccc2Cl)N2CCCC2)ccc2cccnc12 (stereo not given)	Cl transport mod 2.9 | KCC2 secondary inactive | KCC2 bumet counter 0.0085 | KCC2 secondary2 inactive | HEK293 Tl flux 0.01 | KCC2 ouabain inactive | HEK counter2 0.013
O=C(CSc1ccc(-c2ccc(F)cc2)nn1)N1CCCCC1	Cl transport mod -5.29 | KCC2 secondary inactive | KCC2 bumet counter inactive | KCC2 secondary2 inactive | HEK293 Tl flux inactive | KCC2 ouabain 0.0144 | HEK counter2 inactive
CC(Cc1ccccc1)NC(=O)/C=C/c1ccc([N+](=O)[O-])cc1 (stereo not given)	none
CC(C)Cn1cc(C(=O)N2CCN(c3ccccn3)CC2)c2c3ccccc3n(C)c2c1=O	none (no result: Cl transport mod) | KCC2 secondary inactive | KCC2 bumet counter inactive | KCC2 secondary2 inactive | HEK293 Tl flux inactive | KCC2 ouabain inactive | HEK counter2 inactive
COc1cccc(C(=O)C(CCC#N)c2ccccc2)c1 (stereo not given)	none (no result: pCIP destab, Cl transport mod, Dynein transport)
CCN(CC)c1nc2c(c(=O)[nH]c(=O)n2C)n1CCOc1ccccc1	none (no result: Cl transport mod, Dynein transport)
COc1cccc(Nc2n[nH]c(=S)s2)c1	Cl transport mod -6.8 | KCC2 secondary inactive | KCC2 bumet counter inactive | KCC2 secondary2 0.021 | HEK293 Tl flux inactive | KCC2 ouabain 0.011 | HEK counter2 inactive
